Reference: ChEMBL document CHEMBL1157638, “Fluorescent epigenetic small molecule induces expression of the tumor suppressor ras-association domain family 1A and inhibits human prostate xenograft” (J Med Chem, 2010)
Activity calls are given as the source filed them. The rule behind the calls is not given here.

How the values were obtained:
COLO 205 [1] = test: Growth inhibition of human COLO205 cells assessed as cell growth at 1 nM relative to untreated control; type: functional; conditions: read-out: Activity
HT-29 = test: Growth inhibition of human HT-29 cells assessed as cell growth at 10 uM relative to untreated control; type: functional; conditions: read-out: Activity
SF-268 [2] = test: Growth inhibition of human SF268 cells; type: functional
HL-60(TB) [3] = test: Growth inhibition of human HL-60(TB) cells; type: functional; conditions: read-out: LC50 (the source's name)
A549 = test: Growth inhibition of human A549 cells assessed as cell growth at 1 uM relative to untreated control; type: functional; conditions: read-out: Activity
SW-620 = test: Growth inhibition of human SW620 cells assessed as cell growth at 100 nM relative to untreated control; type: functional; conditions: read-out: Activity
MOLT-4 = test: Growth inhibition of human MOLT4 cells assessed as cell growth at 10 nM relative to untreated control; type: functional; conditions: read-out: Activity
SF-268 [4] = test: Growth inhibition of human SF268 cells assessed as cell growth at 1 nM relative to untreated control; type: functional; conditions: read-out: Activity
NCI/ADR-RES [5] = test: Growth inhibition of human NCI/ADR-RES cells assessed as cell growth at 10 uM relative to untreated control; type: functional; conditions: read-out: Activity
NCI-H23 [6] = test: Growth inhibition of human NCI-H23 cells assessed as cell growth at 100 nM relative to untreated control; type: functional; conditions: read-out: Activity
SR [7] = test: Growth inhibition of human SR cells assessed as cell growth at 10 nM relative to untreated control; type: functional; conditions: read-out: Activity
A498 = test: Growth inhibition of human A498 cells assessed as cell growth at 10 uM relative to untreated control; type: functional; conditions: read-out: Activity
UO-31 = test: Growth inhibition of human UO31 cells assessed as cell growth at 1 uM relative to untreated control; type: functional; conditions: read-out: Activity
SK-MEL-2 [8] = test: Growth inhibition of human SK-MEL-2 cells assessed as cell growth at 100 nM relative to untreated control; type: functional; conditions: read-out: Activity
BT-549 = test: Growth inhibition of human BT549 cells; type: functional
HL-60(TB) [9] = test: Growth inhibition of human HL-60(TB) cells assessed as cell growth at 10 uM relative to untreated control; type: functional; conditions: read-out: Activity
EKVX [10] = test: Growth inhibition of human EKVX cells assessed as cell growth at 10 uM relative to untreated control; type: functional; conditions: read-out: Activity
Outline: (§1)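 Run externally at the National Cancer Institute as a 59-cell-line panel screen, with concentrations up to 100 μM. Growth was scored relative to control, where negative growth or total cell kill was possible. Data are in the Supporting Information.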

PC-3 [11] = test: Decrease in DNA synthesis in human PC3 cells at 5 uM after 24 hrs by BrdU incorporation assay; type: functional, cell-based
Outline: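 PC-3 cells were seeded at 2 × 10⁴ cells/well and exposed to 5 μM compound or DMSO for 24 h. BrdU incorporation was read by chemiluminescent cell proliferation ELISA on a luminometer. Background without anti-BrdU-peroxidase was subtracted and values were normalized to untreated control. Values are mean ± SEM.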

OVCAR-4 = test: Growth inhibition of human OVCAR4 cells assessed as cell growth at 1 nM relative to untreated control; type: functional; conditions: read-out: Activity
NCI-H322M [12] = test: Growth inhibition of human NCI-H322M cells; type: functional
NCI/ADR-RES [13] = test: Growth inhibition of human NCI/ADR-RES cells assessed as cell growth at 1 uM relative to untreated control; type: functional; conditions: read-out: Activity
SNB-75 = test: Growth inhibition of human SNB75 cells assessed as cell growth at 1 uM relative to untreated control; type: functional; conditions: read-out: Activity
OVCAR-8 = test: Growth inhibition of human OVCAR8 cells assessed as cell growth at 100 nM relative to untreated control; type: functional; conditions: read-out: Activity
OVCAR-5 = test: Growth inhibition of human OVCAR5 cells assessed as cell growth at 10 uM relative to untreated control; type: functional; conditions: read-out: Activity
NCI-H522 = test: Growth inhibition of human NCI-H522 cells assessed as cell growth at 10 nM relative to untreated control; type: functional; conditions: read-out: Activity
PC-3 [14] = test: Growth inhibition of human PC3 cells after 24 hrs by trypan blue exclusion method; type: functional; conditions: PC-3, 24 h
Outline: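 PC-3 cells grown in phenol red-free IMEM with 10% FBS, 2 mM glutamine and penicillin/streptomycin at 37 °C, 5% CO2. Seeded in triplicate at 1.5 × 10⁴ cells/well. After 24 h, treated with DMSO vehicle or 1, 5, 15, 30 or 60 μM compound for 24 h. Cells trypsinized, stained with 0.4% trypan blue, and live and dead cells counted by hemocytometer. Mean ± SEM of three independent observations.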

NCI-H23 [15] = test: Growth inhibition of human NCI-H23 cells assessed as cell growth at 1 nM relative to untreated control; type: functional; conditions: read-out: Activity
NCI-H322M [16] = test: Growth inhibition of human NCI-H322M cells assessed as cell growth at 10 nM relative to untreated control; type: functional; conditions: read-out: Activity
M14 = test: Growth inhibition of human M14 cells assessed as cell growth at 10 nM relative to untreated control; type: functional; conditions: read-out: Activity
UACC-62 = test: Growth inhibition of human UACC62 cells assessed as cell growth at 10 uM relative to untreated control; type: functional; conditions: read-out: Activity
DU-145 = test: Growth inhibition of human DU145 cells assessed as cell growth at 100 nM relative to untreated control; type: functional; conditions: read-out: Activity; outline: as §1
T47D = test: Growth inhibition of human T47D cells; type: functional
SNB-19 = test: Growth inhibition of human SNB19 cells assessed as cell growth at 100 nM relative to untreated control; type: functional; conditions: read-out: Activity
U-251 = test: Growth inhibition of human U251 cells assessed as cell growth at 1 nM relative to untreated control; type: functional; conditions: read-out: Activity
LOX IMVI = test: Growth inhibition of human LOXIMVI cells; type: functional
CAKI-1 = test: Growth inhibition of human Caki1 cells assessed as cell growth at 100 nM relative to untreated control; type: functional; conditions: read-out: Activity; outline: as §1
SR [17] = test: Growth inhibition of human SR cells assessed as cell growth at 100 nM relative to untreated control; type: functional; conditions: read-out: Activity
EKVX [18] = test: Growth inhibition of human EKVX cells assessed as cell growth at 100 nM relative to untreated control; type: functional; conditions: read-out: Activity; outline: as §1
[19] = Growth inhibition of human Hs 578T cells assessed as cell growth at 100 nM relative to untreated control; type: functional; conditions: read-out: Activity
NCI-H226 = test: Growth inhibition of human NCI-H226 cells; type: functional
SK-MEL-5 = test: Growth inhibition of human SK-MEL-5 cells assessed as cell growth at 10 nM relative to untreated control; type: functional; conditions: read-out: Activity
COLO 205 [20] = test: Growth inhibition of human COLO205 cells assessed as cell growth at 10 nM relative to untreated control; type: functional; conditions: read-out: Activity
SK-MEL-2 [21] = test: Growth inhibition of human SK-MEL-2 cells assessed as cell growth at 10 nM relative to untreated control; type: functional; conditions: read-out: Activity
[22] = read-out: LC50 (the source's name)

With `COc1ccc2c(c1)[nH]c1c(C)c(OS(=O)(=O)c3cccc4c(N(C)C)cccc34)ccc12` the growth at 0.001 µM (COLO 205 [1]) was 104%, the growth at 10 µM (HT-29) was 8% and the GI50 (SF-268 [2]) was 75.1 µM. It also gave a TGI (SF-268 [2]) greater than 100 µM, a CC50 (SF-268 [2]; [22]) greater than 100 µM and a CC50 (HL-60(TB) [3]) greater than 100 µM. The growth at 1 µM (A549) was 31%, the growth at 0.1 µM (SW-620) was 95% and the growth at 0.01 µM (MOLT-4) was 97%. It also gave a growth at 0.001 µM (SF-268 [4]) of 102%, a growth at 10 µM (NCI/ADR-RES [5]) of 15% and a growth at 0.1 µM (NCI-H23 [6]) of 81%. For the same molecule, the growth at 0.01 µM (SR [7]) was 91%, the growth at 10 µM (A498) was -4% and the growth at 1 µM (UO-31) was 54%. For the same molecule, the growth at 0.1 µM (SK-MEL-2 [8]) was 115%, the GI50 (BT-549) was 5.08 µM and the TGI (BT-549) was greater than 100 µM. The CC50 (BT-549; [22]) was greater than 100 µM, the growth at 10 µM (HL-60(TB) [9]) was -18% and the growth at 10 µM (EKVX [10]) was 16%. For the same molecule, the Activity (PC-3 [11]) was “Active”, the growth at 0.001 µM (OVCAR-4) was 94% and the GI50 (NCI-H322M [12]) was 12.8 µM. For the same molecule, the TGI (NCI-H322M [12]) was greater than 100 µM, the CC50 (NCI-H322M [12]; [22]) was greater than 100 µM and the growth at 1 µM (NCI/ADR-RES [13]) was 28%. It also gave a growth at 1 µM (SNB-75) of 24%, a growth at 0.1 µM (OVCAR-8) of 101% and a growth at 10 µM (OVCAR-5) of 33%. It also gave a growth at 0.01 µM (NCI-H522) of 101%, a GI50 (PC-3 [14]) of 1500 nM and a growth at 0.001 µM (NCI-H23 [15]) of 89%. For the same molecule, the growth at 0.01 µM (NCI-H322M [16]) was 94%, the growth at 0.01 µM (M14) was 105% and the growth at 10 µM (UACC-62) was 29%. The growth at 0.1 µM (DU-145) was 103%, the GI50 (T47D) was 3.06 µM and the TGI (T47D) was greater than 100 µM. It also gave a CC50 (T47D; [22]) greater than 100 µM, a growth at 0.1 µM (SNB-19) of 88% and a growth at 0.001 µM (U-251) of 100%. It also gave a GI50 (LOX IMVI) of 48.4 µM, a TGI (LOX IMVI) greater than 100 µM and a CC50 (LOX IMVI; [22]) greater than 100 µM. The growth at 0.1 µM (CAKI-1) was 81%, the growth at 0.1 µM (SR [17]) was 95% and the growth at 0.1 µM (EKVX [18]) was 91%. For the same molecule, the growth at 0.1 µM [19] was 88%, the GI50 (NCI-H226) was 11.3 µM and the TGI (NCI-H226) was greater than 100 µM. For the same molecule, the CC50 (NCI-H226; [22]) was greater than 100 µM, the growth at 0.01 µM (SK-MEL-5) was 86% and the growth at 0.01 µM (COLO 205 [20]) was 94%. The growth at 0.01 µM (SK-MEL-2 [21]) was 110%.
